From ChEMBL document CHEMBL5370586 (J Nat Prod, 2023)
The source made the active and inactive calls. No cut-off for these calls is given here.

Experiments:
PC-3 [1] = assay: Anti-invasive activity against human PC-3 cells assessed as reduction in MMP-9 protein secretion incubated for 48 hrs by ELISA analysis; format: functional, cell-based
DU-145 [2] = assay: Inhibition of cell invasion in human DU-145 cells incubated for 48 hrs by crystal violet staining based microscopic analysis; format: functional
[3] = Cytotoxicity against human PWR-1E cells assessed as cell viability incubated for 72 hrs in serum deprivation condition by MTT assay; format: toxicity, cell-based
Outline: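 Cells seeded at 1 × 10^3 (DU145, PC-3), 6 × 10^3 (LNCaP), 2 × 10^3 (PWR-1E) or 4.5 × 10^3 (RWPE-1) per well and left to adhere 24 h. CBD (0–100 μM) then given for 72 h in serum-free medium. MTT added for 3 h at 37 °C, formazan dissolved in DMSO, absorbance read at 570 nm. Viability is % of vehicle; IC50 by nonlinear regression; at least three independent experiments.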

PC-3 [4] = assay: Induction of apoptosis in human PC-3 cells at IC50 concentration incubated for 48 hrs by YO-PRO and PI staining based flow cytometry analysis; format: functional, cell-based
Outline: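 After 48 h CBD, DU145 (4 × 10^4 per well) or PC-3 (3 × 10^4 per well) supernatant and trypsinised cells pooled. Stained in ice-cold PBS with YO-PRO (1:1000) and propidium iodide (1:1000). Flow cytometry gated live, early apoptotic and late apoptotic cells and DNA fragmentation.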

PWR-1E [5] = assay: Induction of apoptosis in human PWR-1E cells assessed as late apoptotic cells at 1 to 10 uM incubated for 72 hrs by YO-PRO and propidium iodide staining based high content imaging fluorescence microscopic analysis; format: toxicity, cell-based; details: dose 1-10 µM
Outline: (§1)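 PWR-1E cells seeded at 2 × 10^3 per well and given CBD at 1, 2 or 10 μM without serum for 72 h. Stained with Hoechst 33342, YO-PRO-1 and PI, then imaged by high-content microscopy. Scored for confluency and for healthy, early and late apoptotic fractions; at least three independent experiments.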

PC-3 [6] = assay: Anti-invasive activity against human PC-3 cells assessed as increase in E-cadherin protein expression incubated for 48 hrs by Western blotting analysis; format: functional
LNCaP = assay: Antiproliferative activity against human LNCap cells assessed as reduction in cell viability incubated for 72 hrs in presence of 10% FBS by MTT assay; format: functional, cell-based
Outline: (§2)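 Cells left to adhere 24 h, then exposed to CBD (0–100 μM) for 72 h in medium with 10% FBS. MTT incubation 3 h at 37 °C, DMSO solubilisation, A570. Viability relative to vehicle; IC50 from nonlinear regression; at least three independent experiments.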

DU-145 [7] = assay: Antiproliferative activity against human DU-145 cells assessed as reduction in cell viability incubated for 72 hrs in presence of 10% FBS by MTT assay; format: functional, cell-based; details: DU-145, 72 h; outline: as §2
PC-3 [8] = assay: Antiproliferative activity against human PC-3 cells assessed as reduction in cell colonies incubated for 48 hrs detached and reseeded without compound and measured after 7 days by glutaraldehyde/crystal violet staining based clonogenic assay relative to control; format: functional; set-up: scale not given: the % may be the effect or the level left
Outline: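 PC-3 cells left to adhere 24 h, then treated 48 h. Detached and reseeded at 500 cells per well without drug, then grown 7 days at 37 °C, 5% CO2, with medium changed every 2–3 days. Colonies fixed and stained with glutaraldehyde/crystal violet and counted.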

DU-145 [9] = assay: Induction of cell cycle arrest in human DU-145 cells assessed as arrest in G2/M phase by measuring reduction in CDK1 protein expression at IC50 concentration incubated for 48 hrs by Western blotting analysis; format: functional, cell-based
Outline: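 DU145 or PC-3 cells seeded at 5 × 10^4 per well and given CBD for 48 h. Lysed in ice-cold RIPA with protease/phosphatase inhibitor; 40 μg protein per lane, SDS-PAGE, PVDF transfer, milk block. Primary antibodies overnight at 4 °C, then HRP secondary 1 h at room temperature, chemiluminescence. Densitometry normalised to loading control, then to vehicle; at least three experiments.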

PC-3 [10] = assay: Antiproliferative activity against human PC-3 cells assessed as reduction in cell viability incubated for 72 hrs in presence of SR144528 by MTT assay; format: functional, cell-based
Outline: (§3)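 DU145 or PC-3 cells pretreated 1 h with SR141716 (CB1 antagonist), SR144528 (CB2 antagonist), capsazepine (TRPV1 antagonist) or LPI (GPR55 agonist), then given CBD for 72 h. MTT read-out as % of vehicle. Compared with CBD alone by t-test; at least three independent experiments.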

PWR-1E [11] = assay: Induction of cell death in human PWR-1E cells assessed as reduction in nucleus circularity at 1 to 10 uM incubated for 72 hrs by Hoechst 33342 staining based high-content fluorescence microscopy; format: toxicity; details: dose 1-10 µM
DU-145 [12] = assay: Induction of apoptosis in human DU-145 cells assessed as late apoptotic cells at 1 to 10 uM incubated for 72 hrs by YO-PRO and propidium iodide staining based high content imaging fluorescence microscopic analysis; format: functional, cell-based; details: dose 1-10 µM
Outline: (§4)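 DU145 or PC-3 cells seeded at 2 × 10^3 per well and given CBD at 1, 5 or 10 μM with serum for 72 h; staurosporine as positive control. Stained 30 min with Hoechst 33342 (1:5000), YO-PRO-1 (1:1000) and PI (1:1000). High-content imaging with a 63× water objective. Hoechst gave confluency, nucleus area and circularity; YO-PRO/PI gave healthy, early and late apoptotic fractions.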

PWR-1E [13] = assay: Induction of cell death in human PWR-1E cells assessed as reduction in nucleus area at 1 to 10 uM incubated for 72 hrs by Hoechst 33342 staining based high-content fluorescence microscopy; format: toxicity; details: dose 1-10 µM
PWR-1E [14] = assay: Induction of apoptosis in human PWR-1E cells assessed as reduction in fraction of healthy cells at 1 to 10 uM incubated for 72 hrs by YO-PRO and propidium iodide staining based high content imaging fluorescence microscopic analysis; format: toxicity, cell-based; details: dose 1-10 µM; outline: as §1
PC-3 [15] = assay: Inhibition of cell invasion in human PC-3 cells incubated for 48 hrs by crystal violet staining based microscopic analysis relative to control; format: functional
PC-3 [16] = assay: Induction of apoptosis in human PC-3 cells assessed as early apoptotic cells at 1 to 10 uM incubated for 72 hrs by YO-PRO and propidium iodide staining based high content imaging fluorescence microscopic analysis; format: functional, cell-based; details: dose 1-10 µM; outline: as §4
PC-3 [17] = assay: Anti-invasive activity against human PC-3 cells assessed as reduction in MMP-3 protein secretion incubated for 48 hrs by ELISA analysis; format: functional, cell-based
PC-3 [18] = assay: Induction of cell death in human PC-3 cells assessed as reduction in cell nucleus area at 1 to 10 uM measured after 72 hrs by Hoechst 33342 staining based high content imaging fluorescence microscopic analysis; format: functional; details: dose 1-10 µM; outline: as §4
DU-145 [19] = assay: Induction of apoptosis in human DU-145 cells assessed as reduction in fraction of healthy cells at 1 to 10 uM incubated for 72 hrs by YO-PRO and propidium iodide staining based high content imaging fluorescence microscopic analysis; format: functional, cell-based; details: dose 1-10 µM; outline: as §4
PC-3 [20] = assay: Antiproliferative activity against human PC-3 cells assessed as reduction in cell viability incubated for 72 hrs in presence of 10% FBS by MTT assay; format: functional, cell-based; details: PC-3, 72 h; outline: as §2
DU-145 [21] = assay: Induction of apoptosis in human DU-145 cells assessed as early apoptotic cells at 1 to 10 uM incubated for 72 hrs by YO-PRO and propidium iodide staining based high content imaging fluorescence microscopic analysis; format: functional, cell-based; details: dose 1-10 µM; outline: as §4
PC-3 [22] = assay: Antiproliferative activity against human PC-3 cells assessed as reduction in cell viability incubated for 72 hrs in presence of capsazepine by MTT assay; format: functional, cell-based; outline: as §3
DU-145 [23] = assay: Antiproliferative activity against human DU-145 cells assessed as reduction in cell viability incubated for 72 hrs in presence of capsazepine by MTT assay; format: functional, cell-based; outline: as §3
DU-145 [24] = assay: Antiproliferative activity against human DU-145 cells assessed as reduction in cell viability incubated for 72 hrs in presence of SR144528 by MTT assay; format: functional, cell-based; outline: as §3
DU-145 [25] = assay: Induction of cell death in human DU-145 cells assessed as reduction in cell nucleus area at 1 to 10 uM measured after 72 hrs by Hoechst 33342 staining based high content imaging fluorescence microscopic analysis; format: functional; details: dose 1-10 µM; outline: as §4
DU-145 [26] = assay: Antiproliferative activity against human DU-145 cells assessed as reduction in cell count at IC50 concentration incubated for 48 hrs by flow cytometry analysis; format: functional, cell-based
Outline: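 Six-well seeding at 4 × 10^4 (DU145) or 3 × 10^4 (PC-3) cells per well; CBD for 48 h. Supernatant and trypsinised adherent cells pooled and resuspended in ice-cold PBS. Cells counted by flow cytometry with forward/side scatter gating; at least three independent experiments.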

## C=C(C)[C@@H]1CCC(C)=C[C@H]1c1c(O)cc(CCCCC)cc1O [CANNABIDIOL]
PC-3 [1]
  Activity: inactive
DU-145 [2]
  inhibition: Active
[3]
  IC50 at 72 h: 0.9 µM
PC-3 [4]
  Activity: inactive
PWR-1E [5]
  Activity: Toxic
PC-3 [6]
  Activity: >2
LNCaP
  IC50: 18 µM
DU-145 [7]
  IC50: 12.3 µM
PC-3 [8]
  Activity: ~25%
DU-145 [9]
  Activity: Active
PC-3 [10]
  Activity: Active
PWR-1E [11]
  Activity: Toxic
DU-145 [12]
  Activity: inactive
PWR-1E [13]
  Activity: Toxic
PWR-1E [14]
  Activity: Toxic
PC-3 [15]
  inhibition (INH): ~30%
PC-3 [16]
  Activity: inactive
PC-3 [17]
  Activity: inactive
PC-3 [18]
  Activity: inactive
DU-145 [19]
  Activity: inactive
PC-3 [20]
  IC50: 10.5 µM
DU-145 [21]
  Activity: inactive
PC-3 [22]
  Activity: Active
DU-145 [23]
  Activity: Active
DU-145 [24]
  Activity: Active
DU-145 [25]
  Activity: inactive
DU-145 [26]
  Activity: Active
